This is an account of results in publication PMC6937391 (Leukemia research, 2019).

The structures appear in SMILES notation.

The target in experiment [1] is C-L (β1) proteasomal sub-catalytic activity (Homo sapiens, UniProt P28072). Briefly: Cell-based proteasome activity assay. Conditions: Ki50 C-L (β1), 24 h treatment.
Experiment [2] addresses T-L (β2) proteasomal sub-catalytic activity (Homo sapiens, UniProt Q99436). Briefly: Cell-based proteasome activity assay. To be noted: Ki50 T-L (β2), 24 h treatment.
Another experiment relates to MM.1S cells. Briefly: Cell viability assay. Conditions: Homo sapiens, MM1.S, 24 h, read-out: EC50 (cell viability). Format: cell-based. Summed up:
(§1)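 Cells kept in RPMI 1640 with 10% heat-inactivated FBS and penicillin/streptomycin at 37°C, 5% CO2. Plated 24 h before a 24 h exposure to test compound diluted from DMSO stock; vehicle controls got 1% DMSO. CellTiter-Glo added, equilibrated 5 min at 37°C, luminescence read at 470 nm (1 s). Survival as % of untreated control; EC50 from 3- or 4-parameter nonlinear regression.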

The next experiment deals with MM.1S BzR cells. Briefly: Cell viability assay. Format: cell-based. To be noted: Homo sapiens, MM1.S, 24 h, read-out: EC50 (cell viability).
In a further experiment the test system is U266 cells. Briefly: Cell viability assay. Format: cell-based. Conditions: Homo sapiens, U-266, 24 h, read-out: EC50 (cell viability). Put shortly:
as §1

A further experiment deals with U266 BzR cells. Briefly: Cell viability assay. Format: cell-based. To be noted: Homo sapiens, U-266, 24 h, read-out: EC50 (cell viability).
The next experiment relates to Granta cells. Briefly: Cell viability assay. Format: cell-based. Conditions: 24 h, read-out: EC50 (cell viability). Summed up: as §1
The next experiment has as its system Granta BzR cells. Briefly: Cell viability assay. Format: cell-based. Conditions: 24 h, read-out: EC50 (cell viability).
Another experiment relates to Mino cells. Briefly: Cell viability assay. Type of experiment: cell-based. Conditions: Homo sapiens, 24 h, read-out: EC50 (cell viability). Summed up: as §1
Another experiment relates to Mino BzR cells. Briefly: Cell viability assay. Type of experiment: cell-based. To be noted: Homo sapiens, 24 h, read-out: EC50 (cell viability).

A word on the Ki: it is a dissociation constant, usually derived from enzyme kinetics or from competition with a known ligand. Read a low Ki as a stronger hold on the target. Broadly, the EC50 is the concentration at which the effect is half-maximal. Consider `CC(C)C[C@H](NC(=O)CNC(=O)c1cc(Cl)ccc1Cl)B(O)O` [IXA, ixazomib], for which the Ki in experiment [1] (ARD cells) is 19.6 ± 8.32 nM; in [1] (MM.1R cells), 7.41 ± 1.59 nM; in [1] (U266 cells), 16.1 ± 4.01 nM; in [2] (ARD cells) it was 92.8 ± 19.1 nM; in experiment [2] (MM.1R cells), 29.3 ± 7.83 nM; in experiment [2] (U266 cells), 74.9 ± 16.8 nM. Besides, the EC50 was 25.5 ± 0.9 nM with MM.1S cells; 449 ± 23 nM in the experiment with MM.1S BzR cells; 34.7 ± 2.1 nM in the experiment on U266 cells; 169 ± 15 nM in the experiment with U266 BzR cells; 147 ± 12 nM in the experiment with Granta cells; 774 ± 150 nM in the experiment with Granta BzR cells. In addition, the figures for the EC50 in the experiment with Mino cells and with Mino BzR cells were 97.6 ± 4.6 nM and 336 ± 30 nM, respectively.

In the case of `CC(C)C[C@H](NC(=O)[C@H](Cc1ccccc1)NC(=O)c1cnccn1)B(O)O` [BTZ, bortezomib], the EC50 in the experiment on MM.1S cells worked out at 2.31 ± 0.03 nM; with MM.1S BzR cells it was 28.4 ± 0.6 nM; in the experiment with U266 cells it was 2.7 ± 0.2 nM; with U266 BzR cells, 14.1 ± 2 nM; with Granta cells it was 14.9 ± 1.6 nM; in the experiment with Granta BzR cells, 51.5 ± 9.3 nM. In addition, the concentration for a half-maximal effect (EC50) was 10 ± 0.4 nM with Mino cells and 23.4 ± 1.1 nM in the experiment on Mino BzR cells.

Turning to `CC(C)C[C@H](NC(=O)[C@H](CCc1ccccc1)NC(=O)CN1CCOCC1)C(=O)N[C@@H](Cc1ccccc1)C(=O)N[C@@H](CC(C)C)C(=O)[C@@]1(C)CO1` [CAR, carfilzomib], the half-maximal effective concentration (EC50) came out at 5.5 ± 0.2 nM with MM.1S cells; 27.7 ± 1.6 nM in the experiment on MM.1S BzR cells; 6.9 ± 0.5 nM in the experiment on U266 cells; 10.9 ± 1.4 nM in the experiment on U266 BzR cells; 11.7 ± 0.3 nM in the experiment on Granta cells; 24.2 ± 1.4 nM with Granta BzR cells. Besides, the EC50 is 6.3 ± 0.3 nM in the experiment on Mino cells and 20.7 ± 0.7 nM in the experiment with Mino BzR cells.
